Reference: PMC10824272 (Biomedicine & pharmacotherapy = Biomedecine & …, 2023)
Entries after “also recorded” stand apart in the source; their conditions may differ.

Assays:
[1] = test system: SW480^cld1 cells; assay: Cell viability; type: cell-based, human
Outline: (§1)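 Claudin-1-overexpressing SW480cld1 and SW620 cells grown in RPMI with 10% FBS and exposed for 72 hours to a range of test compound concentrations. Viability measured by PrestoBlue reagent. EC50 calculated from the concentration–viability data.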

[2] = test system: SW620 cells; assay: Cell viability; type: cell-based, human
Outline: as §1

[3] = test system: HCT116 cells; assay: Cell viability; type: cell-based, human; settings: 25 & 50μM
Outline: (§2)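 Cells maintained in RPMI plus 10% FBS. Viability read with PrestoBlue reagent per kit protocol after 72 h exposure to test compound.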

[4] = test system: SW480^cld2 cells; assay: Cell viability; type: cell-based, human; settings: 25 & 50μM
Outline: as §2

[5] = test system: SW480 cells; assay: Cell viability; type: cell-based, human; settings: even at 25μM
[6] = test system: SW480^cld1 cells; assay: Anoikis-induced apoptosis assay; type: cell-based
Outline: (§3)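 Anoikis induced by plating cells on poly-HEMA-coated culture plates. Apoptosis quantified with a cell death detection ELISA. Parental lines were cultured in RPMI with 10% FBS. Claudin-1-overexpressing SW480 and claudin-1-knockdown SW620 derivatives were used.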

[7] = test system: SW620 cells; assay: Anoikis-induced apoptosis assay; type: cell-based
[8] = test system: HCT116 cells; assay: Anoikis-induced apoptosis assay; type: cell-based, human; settings: claudin-1 deficient HCT116
[9] = test system: SW620^1C cells; assay: Anoikis-induced apoptosis assay; type: cell-based, human; settings: claudin-1 knockdown SW620^1C
Outline: as §3

[10] = test system: SW620 cells; assay: Transwell matrigel invasion assay; type: cell-based, human; settings: I-6; claudin-1 overexpressed SW620
[11] = test system: SW480^cld1 cells; assay: Transwell matrigel invasion assay; type: cell-based, human; settings: I-6; claudin-1 overexpressed SW480^cld1
[12] = test system: HCT116 cells; assay: Transwell matrigel invasion assay; type: cell-based, human; settings: I-6; claudin-1 deficient HCT116
[13] = test system: SW480^cld1 xenograft tumor; assay: Subcutaneous xenograft tumor study; type: in vivo, athymic nude mice
Outline: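 Cells implanted subcutaneously in athymic nude mice, n = 5 per group, vehicle controls. For SW480cld1 with I-6, once-weekly dosing started 10 days after implantation, once tumors were palpable, for two weeks. Caliper volume over time, formula […]. Ki67 and cleaved PARP by IHC. Behavior and body weight monitored.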

[14] = test system: colon tumoroids from APC^min/+ / claudin-1 mice; assay: Tumoroid culture apoptosis; type: cell-based
Outline: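 Colon tumors from APCmin/+/claudin-1 mice washed in ice-cold PBS and digested with collagenase-containing buffer. Single cells pelleted at 200 x g for 3 min, embedded in Matrigel and plated as tumoroids. Tumoroids exposed to test compound alone or with 5 μM 5-FU, then scored for apoptosis.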

[15] = Plasma pharmacokinetics in mice; type: in vivo
Outline: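 I-6 given as a single 1 mg/kg intravenous dose to C57BL6 mice (n=5), with serial blood sampling. PDS-0330 given at 5 mg/kg by oral gavage or IP, with ~100 μl blood drawn from the maxillary vein at 5, 15, 30 min and 1, 2, 4, 6, 8, 24 h. Plasma levels in ng/ml; non-compartmental parameters.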

[16] = Tissue bio-distribution in mice; type: in vivo; settings: both, mouse, liver, po, 5 mg/kg
[17] = Metabolic stability, phase I; type: in vitro ADME, human; settings: HLM, phase I metabolism, 60 min
Outline: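 Phase I stability in human liver microsomes (20 mg/ml stock), 100 mM potassium phosphate pH 7.4, 10 mM MgCl2, 2 mM NADPH. Mix pre-incubated 10 min at 37 °C. Output is percent parent remaining per time point. Elimination rate constant taken from first-order plot of ln area ratio versus time.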

[18] = target: T1, claudin-1/Src association (Homo sapiens, UniProt O95832); assay: Proximity ligation assay; type: cell-based
T1 sequence (O95832 1-211): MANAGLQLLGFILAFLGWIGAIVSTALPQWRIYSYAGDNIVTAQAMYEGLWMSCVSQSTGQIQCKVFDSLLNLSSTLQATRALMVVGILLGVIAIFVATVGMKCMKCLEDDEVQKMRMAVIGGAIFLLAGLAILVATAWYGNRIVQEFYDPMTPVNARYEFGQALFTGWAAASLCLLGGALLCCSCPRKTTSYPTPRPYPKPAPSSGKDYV

[19] = test system: pSrc, pAkt, Bcl2, Bcl-xL, survivin, cleaved PARP in SW620 and SW480^cld1 cells; assay: Immunoblotting of signaling and apoptosis markers; type: cell-based, human; settings: I-6, SW480^cld1 cells
Outline: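 Treated cells (vehicle or 12.5 and 25 μM) lysed. 10–30 μg protein per lane resolved by SDS-PAGE and immunoblotted, with enhanced chemiluminescence detection on film. Antibodies included p-Src (Tyr416), pAkt and total Akt, with GAPDH or β-actin as loading reference.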

[20] = I-6 1mg/kg intravenous, mice, plasma, 1 mg/kg
[21] = both, C57BL6, mouse, plasma, iv, 1 mg/kg

With `COc1cc2ccccc2cc1C(=O)NC(=S)Nc1ccc(-c2nc3ccccc3[nH]2)cc1` [I-6, N-((4-(1H-benzo[d]imidazol-2-yl)phenyl)carbamothioyl)-3-methoxy-2-naphthamide] the cell viability ([1]; 25 & 50μM, P<0.001) was “significantly decreases cell viability”, the EC50 ([1]; Homo sapiens, 72 h, read-out: EC50, cell viability) was 28.4 µM and the “effect with 5-FU on cell growth” value ([1]; I-6 0.625μM-20μM with 5-FU 5μM) was “synergistic effect”. The cell viability ([2]; 25 & 50μM, P<0.001) was “significantly decreases cell viability”, the EC50 ([2]; Homo sapiens, SW-620, 72 h, read-out: EC50, cell viability) was 24.8 µM and the cell viability [3] was “no significant impact”. The cell viability [4] was “no significant impact”, the “impact on SW480 cells” value [5] was “no significant impact” and the resistance to anoikis ([6]; claudin-1 overexpressed SW480^cld1) was “dramatically inhibits anoikis resistance; also recorded: inhibition of resistance to anoikis”. For the same compound, the “effect with 5-FU on anoikis resistance” value ([6]; co-treatment with 5-FU) was “synergistic effect”, the resistance to anoikis ([7]; claudin-1 overexpressed SW620) was “inhibition of resistance to anoikis” and the “effect with 5-FU on anoikis resistance” value ([7]; co-treatment with 5-FU) was “synergistic effect”. For the same compound, the resistance to anoikis [8] was “no effect”, the resistance to anoikis [9] was “no effect” and the invasion [10] was “suppresses invasion”. For the same compound, the invasion [11] was “suppresses invasion”, the invasion [12] was “no effect” and the “Ki67 expression in tumors (IHC)” value ([13]; I-6 10 mg/kg) was “significantly inhibited”. For the same compound, the “cleaved PARP in tumors (IHC)” value ([13]; I-6 10 mg/kg) was “significantly increased”, the “tumor volume and weight at necropsy” value ([13]; I-6 10 mg/kg once/week, vs vehicle) was “significantly reduced” and the “effect with 5-FU on development of xenograft tumor” value ([13]; co-treatment with 5-FU, nude mice) was “synergistic effect”. The “mouse behavior or weight” value ([13]; during I-6 / 5-FU xenograft studies) was “no obvious changes”, the “effect with 5-FU on induction of apoptosis in tumoroids” value ([14]; I-6 25μM with 5-FU 5μM) was “synergistic effect” and the “rate of apoptosis in tumoroids” value ([14]; I-6 25μM, 48 hours) was “significantly increased”. For the same compound, the “time up to which detectable in plasma” value ([15]; I-6 1mg/kg intravenous, mice) was “up to 24 h”, the “AUC0- ∞” value [15, 20] was 1207.1 ± 35.6 ng·h/mL and the C0 [15, 20] was 798.3 ± 277.2 ng/mL. The “time of plasma peak concentration” value ([15]; I-6 oral 5mg/kg, mice) was 2 h, the AUC(0-t) [15, 21] was 1140 ± 59.6 ng·h/mL and the MRT [15, 21] was 5.6 ± 1.2 h. The half-life [15, 21] was 7 ± 1.6 h, the AUC(0-inf) ([15]; both, C57BL6, mouse, plasma, iv, 1 mg/kg, AUC0- ∞, I-6 1mg/kg intravenous, mice) was 1140 ng·h/mL and the C0 ([15]; both, C57BL6, mouse, plasma, iv, 1 mg/kg, C0, I-6 1mg/kg intravenous, mice) was 798 ng/mL. It also gave a Vd ([15]; both, C57BL6, mouse, plasma, iv, 1 mg/kg, Vd, I-6 1mg/kg intravenous, mice) of 8.4 ± 2.1 L/kg, a Vd ([15]; both, C57BL6, mouse, plasma, iv, 1 mg/kg, Vss, I-6 1mg/kg intravenous, mice) of 4.7 ± 1.1 L/kg and a Cmax ([15]; both, mouse, plasma, po, 5 mg/kg) of 2.8 ng/mL. For the same compound, the concentration at 24 h [16] was 65 ng/g, the “drug remaining after 60 min” value [17] was 49% and the “association of claudin-1 with Src” value [18] was “significantly interferes”. For the same compound, the Src phosphorylation [19] was “significantly interferes”.
